# CAL PDZ FP-1 = CAL PDZ peptide-binding inhibitors, primary screen, biochemical, fluorescence polarization, Cer-tagged CAL PDZ, HTS; AID 504414, 2011; Golgi-associated PDZ and coiled-coil motif-containing protein (Homo sapiens), Q9HD26; purified CAL PDZ, TMR-peptide fluorescence polarization, 1 h; hit rate 0.02% among 330,000; inhibition, % at 20 µM;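 active means highest replicate inhibition of at least 40%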;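 further: plate controls were DMSO neutral control wells for no effect and unlabeled competitor peptide control wells for full effect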
#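 Material: tagged CAL PDZ protein CerCALP, purified; buffer or medium: sodium phosphate/NaCl buffer pH 7.4 with TCEP, IgG, Thesit; also added: fluorescent TMR peptide probe; schedule: 1 h incubation at room temperature before polarization reading; technique: fluorescence polarization from S- and P-plane intensities, G-factor corrected; control set: unlabelled peptide and DMSO controls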
# CAL PDZ FP-2 = untagged CAL PDZ binding inhibitors, primary screen, biochemical, fluorescence polarization, HTS | Golgi-associated PDZ and coiled-coil motif-containing protein (Homo sapiens), Q9HD26 | purified CAL PDZ, TMR-peptide fluorescence polarization, 1 h | inhibition, % at 24.9 µM | hit rate 0.92% among 300,000 | AID 602252, 2012;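 active means mean inhibition of at least 30% with at least half of replicates also reaching 30%; inconclusive means no clear call, values can overlap the other calls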;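 further: 0% = DMSO neutral control and 100% = excess unlabeled competitor peptide PRC23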
# CDK5 inh = inhibitors of human CDK5/p35 kinase, primary screen, biochemical, single concentration | Cyclin-dependent kinase 5 (Homo sapiens) + Cyclin-dependent kinase 5 activator 1 (Homo … | inhibition, % at 10 µM | Recombinant CDK5/p35, ADP-Glo luminescence, 60 min | hit rate 0.01% among 330,000 | AID 488839, 2010;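 active means highest replicate inhibition of at least 50% and at least 75% of replicates reaching 50%; inconclusive means only one of the two criteria met; inactive means both criteria failed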;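 further: plate controls were DMSO neutral control for no effect and GW8510 at 10 µM for full effect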
# dFosB act = activators of delta FosB homodimer, primary screen, biochemical, fluorescence polarization, TAMRA-CDK5 oligo, single point; hit rate 0.99% among 340,000; activation, % at 25 µM; AID 493131, 2011; purified delta FosB; percent of positive-control signal above neutral wells;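 active means mean activation above about 17%, with every replicate also reaching it, limit read from the data, passing the limit was not always enough; inconclusive means only one of the two conditions met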
# Target sequence (P13346 whole entry, looked up): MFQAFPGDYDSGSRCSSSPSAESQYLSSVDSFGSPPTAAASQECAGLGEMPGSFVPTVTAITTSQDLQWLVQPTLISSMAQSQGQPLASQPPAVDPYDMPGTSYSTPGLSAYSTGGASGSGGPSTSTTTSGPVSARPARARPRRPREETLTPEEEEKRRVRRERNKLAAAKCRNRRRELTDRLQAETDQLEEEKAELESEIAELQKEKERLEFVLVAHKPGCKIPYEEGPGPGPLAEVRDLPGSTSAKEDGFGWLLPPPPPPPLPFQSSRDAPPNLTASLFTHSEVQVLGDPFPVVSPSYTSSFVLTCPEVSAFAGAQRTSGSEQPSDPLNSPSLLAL
# Statin myotox sup = suppressors of statin myotoxicity in C2C12 myotubes, primary screen, cell-based, single point, plate reader; C2C12 myotubes + simvastatin, ATP luminescence, 48 h; scaled: DMSO 0, geranylgeraniol control 100; rescue of ATP level, % at 7.49 µM; hit rate 0.78% among 330,000; AID 602340, 2012;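 active means mean ATP rescue above about 67%, or every replicate alone reaching that limit, limit read from the data, passing the limit was not always enough; inconclusive means no clear call, values can overlap the other calls; inactive means mean under the limit and some replicate under it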;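 further: myotubes were challenged with 10 µM simvastatin during compound exposure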
# S100A4 MyoIIA = inhibitors of S100A4-myosin IIA peptide binding, primary screen, biochemical, fluorescence polarization, TAMRA-MyoIIA peptide; Protein S100-A4 (Homo sapiens), P26447; inhibition, % at 10.7 µM; hit rate 0.14% among 360,000; AID 652163, 2013;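 active means mean inhibition of at least 70% across replicates, with every replicate also reaching that level; inconclusive means mean inhibition reaches 70% but some replicates fall short; inactive means mean inhibition below 70%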
# Target sequence (P26447 whole entry, looked up): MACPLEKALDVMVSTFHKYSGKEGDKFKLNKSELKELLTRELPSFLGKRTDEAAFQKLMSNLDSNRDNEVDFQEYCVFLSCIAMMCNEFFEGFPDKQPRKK
#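 Test system – S100A4 monomer (human) · Compound – single-point compound testing · Schedule – 5 min incubation before reading · Probe or stimulus – TAMRA-labelled myosin IIA heavy-chain peptide probe, 5 nM · Benchmarks – neutral control DMSO, positive control TFP · Medium – Calcium-containing HEPES buffer, pH 7.2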
# * marks the source's active call; other numbers are inactive results; ? = inconclusive; . = no result given. The list is not random: actives were taken first. Their share in the collection is about 2%.
SMILES,CAL PDZ FP-1,CAL PDZ FP-2,CDK5 inh,dFosB act,Statin myotox sup,S100A4 MyoIIA
O=C(NC1CCCN(c2ccc(C(F)(F)F)cn2)C1)c1cc(Cl)ccc1F (stereo not given),-0.4,-7.6,0.0,14.7,.,-2.7
Cc1ccc(CNC(=O)CNS(=O)(=O)c2cccc3nsnc23)cc1,-2.2,1.8,2.8,5.4,101.0*,.
CC1(C)N=C(N)N=C(N)N1c1ccc(F)cc1F,-0.4,-0.8,-0.2,-1.3,104.3*,.
c1ccc(CSc2ncnc3c2cnn3-c2ccccc2)cc1,-0.4,2.1,-0.8,12.7,.,.
CC(C)(C)NC(=O)CN(C(=O)Cn1nnc(-c2ccccc2F)n1)c1cccc2c1CCCC2,-0.3,5.1,-1.2,-10.3,153.4*,.
CC(C)N(Cc1cc2ccccc2[nH]c1=O)C(=O)c1cccc([N+](=O)[O-])c1,-2.1,0.2,-1.2,-9.0,.,-2.3
CCCCn1c(=O)c(-c2ccccc2)c(O)c2ccccc21,0.0,2.0,-0.7,-6.9,120.0*,.
O=C1CCCC2=C1C(c1ccc(O)c(O)c1)Nc1ccc3ccccc3c12 (stereo not given),1.3,0.1,-0.4,-1.3,.,1.4
CCN(C(=O)c1ccc(=O)n(C)n1)c1c(N)n(Cc2ccccc2)c(=O)[nH]c1=O,0.6,37.7*,-1.3,-5.8,4.2,-5.8
Cc1ccccc1N1CCN(C2CCCN(C(=O)c3csc(C(C)C)n3)C2)CC1 (stereo not given),-1.1,54.5*,-0.2,-11.5,2.9,-2.6
CN1CCN(CCCNC(=O)CN2C(=O)COc3ccccc32)CC1,-0.2,.,3.1,2.5,5.0,-4.2
O=C(Nc1cccnc1)c1cc(-c2ccccc2)on1,.,122.3*,0.3,-9.5,14.3,.
COc1ccccc1Cn1c(/C=C/c2ccccc2)nc2ccccc21,-0.4,-4.7,1.6,-1.0,.,.
O=[N+]([O-])c1ccc(Oc2cccnc2)c([N+](=O)[O-])c1,-1.4,37.0*,-1.8,5.9,0.5,1.4
Cc1ccc(-c2csc(NC(=O)c3ccc(-c4ccccc4)cc3)n2)o1,-1.3,.,0.6,0.9,88.7*,.
CCC(C(=O)NCCCN1CCN(CCCNC(=O)C(CC)c2ccccc2)CC1)c1ccccc1 (stereo not given),0.0,-1.5,6.2,-1.6,-10.0,0.4
Cc1ccc(-c2cc(C(=O)N/N=C/c3ccoc3)c3ccccc3n2)cc1,-0.1,1.3,-1.2,-6.0,-6.2,6.8
COc1ccc(CCC(=O)Nc2nccs2)cc1OC,-0.5,-3.8,-0.1,-3.7,4.9,1.0
CC(=O)c1ccc(NC(=O)c2ccc(CNc3c(N4CCCC4)c(=O)c3=O)cc2)cc1,-1.2,1.2,-0.9,?,.,1.0
CCc1ccccc1N(CC)C(=O)c1cn(C)c(=O)c2cc(OC)c(OC)cc12,-3.0,-2.3,-0.4,-2.4,94.9*,.
COc1ccc(/C=N/Nc2cc(C)nc3ccc(OC)cc23)c(OC)c1,45.1*,18.0,4.2,-113.8,-400.7,-1.8
CCCC(=O)N(Cc1cc2cc(C)ccc2[nH]c1=O)c1ccccc1OC,-1.3,-6.9,0.0,-8.0,76.1*,.
CCCN1CCN(S(=O)(=O)c2ccc3c(c2)CCC(=O)N3)CC1,-0.7,45.7*,-1.2,5.7,14.8,18.5
CC[C@H]1CCCCc2ccccc2[C@@H](C(=O)C[C@@H](O)CC(C)=O)OC1=O,0.2,-8.8,-3.1,-6.5,3.6,-1.8
COc1ccc(C(=O)NCCS(=O)(=O)NC(C)c2ccccc2)cc1 (stereo not given),-0.3,-0.5,0.8,-2.8,-6.9,-1.3
SMILES,CAL PDZ FP-1,CAL PDZ FP-2,CDK5 inh,dFosB act,Statin myotox sup,S100A4 MyoIIA
COc1ccccc1-n1c(=S)[nH]c2c(sc(=S)n2-c2ccccc2C)c1=O,0.8,74.8*,-1.0,-8.5,.,14.3
N#CCC(=O)Nc1nc(-c2ccc3c(c2)OCCO3)cs1,-0.4,74.1*,-0.6,-0.5,.,5.6
COC(=O)c1ccc2c(c1)C(C)(C)C(/C=C/c1ccc(OC)c(OC)c1OC)=[N+]2C,-0.4,-4.0,0.5,18.5*,-161.0,.
O=C(CSCc1ccc(Cl)cc1)NN=C1CCCC1,-0.4,72.0*,-2.4,6.8,.,1.3
O=c1c2ccccc2ncn1Cc1nc2ccccc2s1,-1.4,-0.6,0.5,-7.3,113.9*,.
CN1/C(=C/c2cc[n+](C)c3ccccc23)C=Cc2ccccc21,2.8,2.0,9.3,51.1*,.,.
CCOC(=O)C(NC(=O)CC)(Nc1ccc(S(=O)(=O)Nc2onc(C)c2C)cc1)C(F)(F)F (stereo not given),0.0,3.1,0.6,-1.2,.,7.5
COc1ccc(C(=O)Nc2cccc3nc(C)ccc23)c(OC)c1,-3.1,4.5,1.4,-36.0,7.1,-1.4
CCN1C(=O)CS/C1=N\S(=O)(=O)c1ccc(Cl)cc1,64.2*,-2.3,-0.7,-2.8,3.6,0.5
CC(Oc1ccc2ccc(=O)oc2c1)C(=O)NCCCn1ccnc1 (stereo not given),-1.0,-0.2,-0.3,0.9,96.0*,-3.1
O=C(CC(=O)c1ccccc1)CC(O)(C=Cc1ccccc1)c1ccccc1 (stereo not given),0.2,51.8*,1.9,-10.5,-2.4,-0.5
O=C(COc1ccc2ccc(=O)oc2c1)NC1CCCCC1,-1.3,.,-4.3,-5.6,2.7,-2.6
Cc1c(N)cccc1-n1cnnn1,-2.7,-1.8,0.5,-5.0,.,4.3
CC1N(C)c2cc(NC(=O)c3ccco3)c(P(=O)(Nc3ccc([N+](=O)[O-])cc3)N3CCOCC3)cc2C1(C)C (stereo not given),-7.2,-2.7,-1.4,?,.,-66.8
COc1ccc(C2C(C(N)=O)=C(C)Nc3nc(-c4cccc(Cl)c4)nn32)cc1OC (stereo not given),.,-3.7,-1.3,-5.5,1.6,.
CCOc1ccc(S(=O)(=O)N2Cc3ccccc3CC2C(=O)O)cc1 (stereo not given),0.8,51.0*,-3.2,0.3,4.8,1.0
O=C(Nc1ccc2c(c1)OCO2)c1cc(C2CC2)on1,-1.3,-2.4,0.5,-3.9,1.9,2.5
CC1CCN(C(=O)COc2ncnc3ccccc23)CC1,-0.7,49.3*,-0.2,-2.2,.,-14.2
CCC(C(=O)NN1C(=O)c2ccccc2C1=O)c1ccccc1 (stereo not given),45.4*,-5.9,-0.2,-5.4,.,1.5
O=C(COC(=O)/C=C/c1ccccc1[N+](=O)[O-])Nc1ccc(S(=O)(=O)N2CCOCC2)cc1,-0.2,35.2*,0.5,-4.7,2.1,-5.8
C=CCCCCCCCCc1nc(SCC(=O)O)n[nH]1,-2.0,-2.5,-0.4,-2.3,-4.7,-7.4
Cc1ccccc1C(=O)N1CCN(c2ccc(NC(=O)c3ccc([N+](=O)[O-])o3)cc2)CC1,0.2,-0.8,0.5,-7.6,166.6*,2.0
COc1ccc(NC2CCCN(C(=O)c3ccccc3N3CCOCC3)C2)cc1OC (stereo not given),-1.6,-2.9,0.9,-10.4,1.4,-5.5
O=C1C2C3C=CC(CNS(=O)(=O)c4ccccc4[N+](=O)[O-])(O3)C2C(=O)N1c1ccccc1 (stereo not given),-1.8,-3.2,0.4,-3.7,.,-3.3

# Screens deposited in PubChem BioAssay by Broad Institute.
